Shown is part of a subset that was picked to be rich in hits.
UCH37 DUB inh: inhibitors of human UCH37 deubiquitinase, primary screen, biochemical, Ub-AMC cleavage, fluorescence. Ubiquitin carboxyl-terminal hydrolase isozyme L5 (Homo sapiens), Q9Y5K5. purified proteasome/UCH37. inhibition, % (concentration not given with the values). 330,000 compounds, 0.33% hits. AID 588478, 2011;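 active = mean inhibition over replicate wells above about 20%, limit read from the data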
Target sequence (Q9Y5K5 whole entry, looked up): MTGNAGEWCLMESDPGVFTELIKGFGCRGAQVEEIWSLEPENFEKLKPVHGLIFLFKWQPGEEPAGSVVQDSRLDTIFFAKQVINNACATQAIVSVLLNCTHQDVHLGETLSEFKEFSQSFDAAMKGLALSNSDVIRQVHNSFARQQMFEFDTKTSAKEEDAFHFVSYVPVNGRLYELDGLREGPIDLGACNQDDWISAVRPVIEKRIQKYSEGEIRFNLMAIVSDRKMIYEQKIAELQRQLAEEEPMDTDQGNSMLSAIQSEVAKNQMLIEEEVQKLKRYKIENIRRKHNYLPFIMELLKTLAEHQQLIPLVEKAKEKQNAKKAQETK
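Schedule: 30 min plus 25 min, room temperature / Material: human UCH37 within purified proteasomes / Technique: AMC fluorescence intensity at 355/460 nm / Buffer or medium: pH 7.4 Tris-HCl (50 mM) with ovalbumin, ATP-MgCl2, DTT / Controls: wells without proteasome as full block, compound-free enzyme plus substrate as uninhibited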
UPR XBP1 act: activators of adaptive XBP1 UPR arm, primary screen, cell-based, CHO-XBP1 luciferase reporter, luminescence, uHTS. 330,000 compounds, 0.33% hits. AID 463104, 2010. activation, % at 20 µM. IRE1-XBP1 UPR activation; percent of tunicamycin response, DMSO as zero;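 active = versus positive control, 20 µM dose yields 30% or more activation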
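incubation = overnight seeding at 37 °C, 6 h compound treatment at 37 °C | assay system = CHO-XBP1 cells stably carrying IRE1-XBP1-driven luciferase reporter | input = 1000 cells per well | detection = luciferase luminescence | dosing = single point, 20 µM final compound, 1% DMSO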
UPR CHOP act: activators of apoptotic CHOP UPR arm, primary screen, cell-based, CHO-CHOP luciferase reporter, luminescence, uHTS | UPR activation; percent of tunicamycin response over DMSO baseline | activation, % at 10 µM | 330,000 compounds, 0.34% hits | AID 449763, 2010;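 active = at 10 µM dose, activation of 40% or more, normalized to positive control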
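Material: CHO-CHOP cells, stable luciferase reporter of PERK-eIF2a-CHOP signalling; quantity: 500 reporter cells seeded per well; buffer or medium: F12 medium containing 10% fetal bovine serum; compound: one dose, 10 µM in 0.5% DMSO; incubation: 6 h compound treatment, 37 °C; measured by: Steady-Glo luciferase luminescence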
CHOP inhibitor: inhibitors of CHOP promoter induction, primary screen, cell-based, unfolded protein response, luciferase reporter; inhibition, % at 10 µM; 220,000 compounds, 3.8% hits; CHO-K1 CHOP-promoter luciferase, tunicamycin-induced, 15-18 h;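 active = compounds that reduced the stress-induced luciferase reporter signal by more than about 70% of percent inhibition, limit read from the data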
CTSL1 counter: Fasciola hepatica cathepsin L1 inhibitors, primary screen, counter-screen for PFM18AAP inhibitor project, biochemical, QFRET, fluorogenic peptide substrate; 300,000 compounds, 0.49% hits; recombinant F. hepatica cathepsin L1, Z-Leu-Arg-MCA fluorescence; inhibition, % at 5.96 µM; AID 1906, 2009;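 active = inhibition above the mean of all tested compounds plus 3 SD, set per screening campaign, cut at about 17% in these data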
CHOP confirm: retest of CHOP induction inhibitors, confirmation, cell-based; shares compounds with CHOP inhibitor; CHO-CHOP promoter luciferase reporter, tunicamycin-induced, luminescence; inhibition, % at 10 µM; 2,100 compounds, 45% hits;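 active = mean of three repeat readings of reporter signal inhibition above a set limit, cut at about 70% in these data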
A number is an active result; 0 = inactive; - = no result shown.

SMILES | UCH37 DUB inh | UPR XBP1 act | UPR CHOP act | CHOP inhibitor | CTSL1 counter | CHOP confirm
NC(=O)c1cc(-c2ccccc2)nc(N2CCCCCC2)n1 | 0 | 0 | 0 | 103 | 0 | 108
Cn1c(=O)n(Cc2ccc(F)cc2)c(=O)c2c1nc1n2CCCN1C1CCCCC1 | 0 | 0 | 0 | 103.0 | 0 | 0
COc1ccc(-c2cc(C(F)(F)F)nc(S(=O)(=O)CCCC(=O)Nc3cccnc3Cl)n2)cc1OC | 0 | - | - | 100 | - | 0
Cc1cccc(C(=O)NC(=S)NNC(=O)c2ccc(Cl)cc2)c1 | 0 | - | - | 106.6 | 0 | 0
CCc1ccc(C=NNC(=O)c2cc(C)on2)s1 | 0 | - | - | - | - | -
CC(C)(C)c1ccc(C(=O)NC(=S)NNC(=O)c2cccs2)cc1 | 0 | - | - | 107 | 0 | 134
COc1ccc(NC2=NC(=S)N(c3ccccc3C)C23CCCCC3)cc1 | 0 | 0 | 0 | 0 | 0 | -
CC(=NNC(=O)C1CC1)c1ccccc1Br | 0 | - | - | - | - | -
COc1ccc(C(=O)NN=Cc2cc(Br)ccc2O)cc1OC | 0 | - | - | - | - | -
c1csc(C2Nc3cccc4cccc(c34)N2)c1 | 0 | 0 | 0 | 97.0 | 0 | 0
CC(CC(=O)Nc1ccc(N(C)C)cc1)=NNC(=O)c1ccc(F)cc1 | 0 | - | - | - | - | -
COc1ccc2oc(=O)c(C(=O)Nc3ccccc3O)cc2c1 | 0 | 0 | 0 | 101 | 0 | 0
CC(=NNC(=O)c1cc(C)oc1C)c1ccc(N2CCOCC2)cc1 | 0 | - | - | - | - | -
CCN=C(NCC)SC1CC(=O)N(c2cccc(OC)c2)C1=O (stereo unspecified) | 0 | 0 | 0 | 0 | 0 | -
Cc1cccc(Oc2cc(NC(=O)Cn3cnc([N+](=O)[O-])n3)cc([N+](=O)[O-])c2)c1 | 0 | - | - | 103 | 0 | 0
NC(=O)c1c(N=Cc2cccs2)sc2c1CCCC2 | 0 | - | - | - | - | -
COc1ccc(CC2(CO)CCN(CC3=Cc4cc(Cl)ccc4OC3)CC2)cc1 | 0 | 0 | 0 | 102 | 0 | 105
O=C(Nc1cc(Cl)ccc1O)c1cc2n(n1)C(C(F)(F)F)CC(c1ccc3c(c1)OCO3)N2 (stereo unspecified) | 0 | 0 | 0 | 104.8 | 0 | 88.7
CCOC(=O)NN=Cc1cn(Cc2ccccc2Cl)c2ccccc12 | 0 | - | - | - | - | -
CC(=NO)C(=O)Nc1ccccc1 | 0 | - | - | - | - | -
CCN1CCN(Cc2ccc(NC(=O)c3ccc(C)c(NC(=O)c4nccn4C)c3)cc2C(F)(F)F)CC1 | 0 | 0 | 0 | 0 | 0 | -
CC(C)Oc1ccccc1C=NNC(=O)C1CC1 | 0 | - | - | - | - | -
CCc1ccc2c(c1)/C(=C/C(=O)c1cccs1)C(=O)N2 | 0 | 0 | 0 | 108.7 | 0 | 0
COC(=O)Oc1ccc(C=NNC(=O)CSCc2ccccc2Br)cc1OC | 0 | - | - | - | - | -
Oc1ccc(Br)cc1-c1cc(-c2ccc(Cl)cc2)n[nH]1 | 0 | 0 | 0 | 104 | 0 | 0
SMILES | UCH37 DUB inh | UPR XBP1 act | UPR CHOP act | CHOP inhibitor | CTSL1 counter | CHOP confirm
O=C(N[C@@H](Cc1ccccc1)C(=O)N[C@@H](Cc1ccccc1)C(=O)O)OCc1ccccc1 | 0 | 0 | 0 | - | 0 | -
O=C(O)C1CC=CCC1C(=O)N1CCc2ccccc21 (stereo unspecified) | 0 | 0 | 0 | 0 | 0 | -
CC(C)(C)c1nc2c(C#N)c(-c3ccc(Cl)cc3)ccn2n1 | 0 | 0 | 0 | 100.9 | 0 | 0
Cc1cccc(NC(=O)CCC(=O)NN=Cc2cccnc2)c1 | 0 | - | - | - | - | -
O=[N+]([O-])c1cccc(/C=N/Nc2nc(NCc3ccccc3)nc(N3CCOCC3)n2)c1 | - | 0 | 0 | 104 | 0 | 0
CSc1cccc(NC(=O)COc2cccc3ccccc23)c1 | 0 | 0 | 0 | 106 | 0 | 0

Bioassay records: PubChem, several laboratories
